ChEMBL document CHEMBL1126240, “Structure-activity relationship studies of central nervous system agents. 5. Effect of the hydrocarbon chain on the affinity of 4-substituted 1-(3-chlorophenyl)piperazines for 5-HT1A receptor site” (J Med Chem, 1992)

Tests used:
[1] = molecular target: T1, 5-hydroxytryptamine receptor 1A (Rattus norvegicus, UniProt P19327); assay: In vitro ability to displace [3H]8-hydroxy-2-(di-n-propylamino) tetralin binding from 5-hydroxytryptamine 1A receptor site in rat brain hippocampus; type: tissue-based
T1 sequence (P19327 whole entry): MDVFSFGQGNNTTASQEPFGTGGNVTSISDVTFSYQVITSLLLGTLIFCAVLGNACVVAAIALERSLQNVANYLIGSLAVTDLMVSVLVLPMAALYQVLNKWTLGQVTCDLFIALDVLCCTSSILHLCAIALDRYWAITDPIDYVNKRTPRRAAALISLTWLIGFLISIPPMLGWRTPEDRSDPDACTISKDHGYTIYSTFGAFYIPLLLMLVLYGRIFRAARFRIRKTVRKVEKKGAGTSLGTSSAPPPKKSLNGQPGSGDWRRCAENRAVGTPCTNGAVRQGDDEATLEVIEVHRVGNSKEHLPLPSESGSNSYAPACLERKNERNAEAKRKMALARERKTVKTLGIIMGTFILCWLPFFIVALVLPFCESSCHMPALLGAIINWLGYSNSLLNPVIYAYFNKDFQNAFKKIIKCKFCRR

[2] = molecular target: T2, 5-hydroxytryptamine receptor 1A (Rattus norvegicus) (UniProt P19327); assay: Ability to displace the protonated form of [3H]8-hydroxy-2-(di-n-propylamino)tetralin binding from labeled 5-hydroxytryptamine 1A receptor site in rat brain hippocampus; type: tissue-based
T2 sequence (whole entry): T1 sequence (P19327 whole entry)
Procedure, shortened: (§1)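 Radioligand displacement in rat hippocampal tissue using [³H]-8-OH-DPAT as ligand, following a previously published protocol; affinity given as Ki for the protonated (AH+) species.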

[3] = % ionization at the pH 7.4 at 37 degree Centigrade; type: ADME
Procedure, shortened: (§2)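 Fraction ionized calculated from eq 1 using pKa2 measured by potentiometric titration at 37 °C, for pH 7.4 and 37 °C.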

[4] = Compound was evaluated for the Ionization constants at 37 degree Centigrade pKa2; type: physicochemical; details: read-out: pKa2
Procedure, shortened: (§3)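 Potentiometric titration at 37 °C; pKa values fitted to the titration data by nonlinear regression.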

[5] = Compound was evaluated for the Ionization constants at 37 degree Celsius pKa1; type: physicochemical; details: read-out: pKa1; procedure, shortened: as §3
[6] = molecular target: T2, 5-hydroxytryptamine receptor 1A (Rattus norvegicus); assay: Compound was evaluated for its ability to displace the protonated form of [3H]8-hydroxy-2-(di-n-propylamino)tetralin binding from labeled 5-HT 1A receptor site.; procedure, shortened: as §1
[7] = Compound was evaluated for the percentage ionization at the pH 7.4 at 37 degree Centigrade; type: ADME; procedure, shortened: as §2
[8] = molecular target: T2, 5-hydroxytryptamine receptor 1A (Rattus norvegicus); details: Hippocampus

| SMILES | Ki [1] [nM] | KiAH [2] [nM] | Ionization [3] [%] | pKa [4] | pKa [5] | KiAH [6] [nM] | Ionization [7] [%] | KiAH [8] [nM] |
| --- | --- | --- | --- | --- | --- | --- | --- | --- |
| O=C(c1ccccc1)N1CCN(c2cccc(Cl)c2)CC1 | > 100000 | – | – | – | – | – | – | – |
| Clc1cccc(N2CC[N+]3(CCCC3)CC2)c1 | 7220 | – | – | – | – | – | – | – |
| OCCN1CCN(c2cccc(Cl)c2)CC1 | 202 | 50.3 | 24.9 | 6.92 | – | – | – | – |
| Clc1cccc(N2CCNCC2)c1 [CHLOROPHENYLPIPERAZINE] | 143 | 131 | 91.3 | 8.42 | – | – | – | – |
| CCCCN1CCN(c2cccc(Cl)c2)CC1 | 18.4 | 3.06 | 16.6 | 6.7 | 2.43 | – | – | – |
| CCCN1CCN(c2cccc(Cl)c2)CC1 | 122 | 38.9 | 31.9 | 7.07 | 2.39 | – | – | – |
| CC(=O)N1CCN(c2cccc(Cl)c2)CC1 | > 100000 | – | – | – | – | – | – | – |
| CCCN(CCC)C1CCc2cccc(O)c2C1 (stereo unspecified) [8-OH-DPAT] | – | – | – | 8.02 | – | 1.16 | 80.6 | – |
| CC(C)N1CCN(c2cccc(Cl)c2)CC1 | 159 | 102 | 64 | 7.65 | 2.37 | – | – | – |
| CCN1CCN(c2cccc(Cl)c2)CC1 | 220 | 166 | 75.5 | 7.89 | 2.48 | – | – | – |
| O=C(Cc1ccccc1)N1CCN(c2cccc(Cl)c2)CC1 | 14800 | – | – | – | – | – | – | – |
| CCC(=O)N1CCN(c2cccc(Cl)c2)CC1 | 30800 | – | – | – | – | – | – | – |
| CC1(C)CC(=O)N(CCCCN2CCN(c3ncccn3)CC2)C(=O)C1 [GEPIRONE] | – | 20.2 | 63.5 | 7.64 | – | – | – | – |
| CCC(C)N1CCN(c2cccc(Cl)c2)CC1 (stereo unspecified) | 127 | 27.4 | 21.6 | 6.84 | 2.32 | – | – | – |
| CCCCCN1CCN(c2cccc(Cl)c2)CC1 | 5.54 | 0.282 | 5.1 | 6.13 | 2.46 | – | – | – |
| C=CCN1CCN(c2cccc(Cl)c2)CC1 | 251 | 81.2 | 32.4 | 7.08 | 2.94 | – | – | – |
| Clc1cccc(N2CCOCC2)c1 | > 100000 | – | – | – | 2.33 | – | – | – |
| CC(C)C(=O)N1CCN(c2cccc(Cl)c2)CC1 | > 100000 | – | – | – | – | – | – | – |
| CCCCCCN1CCN(c2cccc(Cl)c2)CC1 | 2.67 | 0.032 | 1.2 | 5.49 | 2.57 | – | – | – |
| CN1CCN(c2cccc(Cl)c2)CC1 | 152 | 134 | 88.1 | 8.27 | 2.82 | – | – | – |
| O=C1c2ccccc2S(=O)(=O)N1CCCCN1CCN(c2ncccn2)CC1 [IPSAPIRONE] | 3.4 | – | 0.7 | 5.25 | – | – | – | 0.024 |
| Clc1cccc(N2CCN(Cc3ccccc3)CC2)c1 | 166 | 0.166 | 0.1 | 4.39 | – | – | – | – |
| CCCC(=O)N1CCN(c2cccc(Cl)c2)CC1 | 49000 | – | – | – | – | – | – | – |
